Screening results as filed in PubChem BioAssay.
Shown are actives, neighbours in structure and some others; about 1.8% of the full set was active somewhere.
M5 ag: agonists of human muscarinic M5 receptor (CHRM5); P08912; CHO-K1 hM5 cells, Fluo-8 calcium fluorescence; 0% DMSO wells, 100% maximal acetylcholine response; activation, % at 3 µM; 360,000 compounds, 0.19% hits; AID 624037;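 active = activation above the run's mean over test compounds plus 3 SD, cut at about 23% in these data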;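 also: signal is peak over basal fluorescence ratio across the kinetic read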
Target sequence (P08912 whole entry, looked up): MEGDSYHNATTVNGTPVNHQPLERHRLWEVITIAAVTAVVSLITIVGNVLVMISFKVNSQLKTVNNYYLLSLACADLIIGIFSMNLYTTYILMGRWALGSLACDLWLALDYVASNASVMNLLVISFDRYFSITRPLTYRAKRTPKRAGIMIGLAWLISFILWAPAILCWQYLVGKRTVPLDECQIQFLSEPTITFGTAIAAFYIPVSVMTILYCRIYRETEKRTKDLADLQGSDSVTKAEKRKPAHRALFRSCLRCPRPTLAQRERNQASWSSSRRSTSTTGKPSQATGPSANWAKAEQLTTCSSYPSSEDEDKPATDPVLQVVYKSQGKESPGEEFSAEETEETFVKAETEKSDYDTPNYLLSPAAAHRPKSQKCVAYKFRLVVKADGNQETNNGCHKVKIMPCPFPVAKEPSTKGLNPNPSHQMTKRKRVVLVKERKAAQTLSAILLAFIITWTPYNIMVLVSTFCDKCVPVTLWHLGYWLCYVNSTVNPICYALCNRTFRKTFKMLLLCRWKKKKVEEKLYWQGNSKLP
CHRM4 PAM: potentiates acetylcholine response at human M4 receptor; P08173; CHO-K1 hM4/Gqi5, Fluo-8 calcium fluorescence, ACh EC20; 0% = ACh EC20, 100% = maximal ACh; activation, % at 3 µM; 360,000 compounds, 0.4% hits; AID 624126;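 active = activation above its plate's cutoff, the mean activation of sample wells plus 3 SD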
CHRM4 agonist: CHRM4 agonism in calcium assay | P08173 | CHO-K1 hM4/Gqi5, Fluo-8 calcium fluorescence; vehicle 0%, full acetylcholine response 100% | activation, % at 3 µM | 360,000 compounds, 0.14% hits | AID 624127;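 active = activation above the run mean over all test wells plus 3 SD, cut at about 32% in these data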;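 also: peak over basal fluorescence ratio per well then scaled between controls; 0% = DMSO wells and 100% = acetylcholine at EC100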
CHRM4 antagonist: CHRM4 antagonism in calcium assay. P08173. CHO-hM4 cells, ACh EC80, Fluo-8 calcium fluorescence. AID 624125. 360,000 compounds, 0.73% hits. inhibition, % at 3 µM;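 active = inhibition above its plate's cutoff, the mean inhibition of sample wells plus 3 SD, cut at about 27% in these data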;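 also: 0% = acetylcholine EC80 with DMSO and 100% = DMSO without agonist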
M5 PAM: positive allosteric modulators of human muscarinic M5 receptor; P08912; CHO-K1 hM5, Fluo-8 calcium, ACh EC20 PAM; 0% = ACh EC20, 100% = ACh EC100; activation, % at 3 µM; 360,000 compounds, 0.3% hits; AID 624038;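 active = activation above the run cutoff, the mean activation of all test compounds plus 3 SD, cut at about 18% in these data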
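Measured by: Fluo-8 calcium fluorescence; material: human M5 receptor in CHO-K1 cells; schedule: Post-acetylcholine fluorescence recording 140 s; benchmarks: low control EC20 acetylcholine (0%), high control EC100 acetylcholine (100%); read-out: Max/basal fluorescence ratio as % of EC20–EC100 ACh window; compound: single dose, 3 µM nominal final test concentration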
CHRM5 antagonist: CHRM5 antagonism in calcium assay; CHO-hM5 cells, Fluo-8 calcium fluorescence, ACh EC80; AID 624040; inhibition, % at 3 µM; 360,000 compounds, 0.59% hits;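 active = inhibition above a per-plate cutoff, the mean of that plate's test compounds plus 3 SD, cut at about 27% in these data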;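 also: 0% = acetylcholine EC80 with DMSO and 100% = DMSO without agonist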
An asterisk follows results filed as active.

SMILES	M5 ag	CHRM4 PAM	CHRM4 agonist	CHRM4 antagonist	M5 PAM	CHRM5 antagonist
CCOc1cc(N2CCOCC2)c(OCC)cc1NC(=O)c1cc(-c2ccco2)nc2ccccc12	4.3	-23.8	17.0	28.5*	-13.3	22.3
N#C/C(=C1/C(=O)Nc2ccc(Br)cc21)c1ccccn1	-2.6	-11.3	3.6	0.3	1.4	-9.7
O=C(NCc1ccc(F)cc1)C1(S(=O)(=O)c2ccc(Cl)cc2)CC1	-8.8	-8.9	-2.1	6.5	-7.1	18.8
CN(N)c1nc(C(F)(F)F)nc2ccccc12	-2.9	0.9	-0.4	-1.7	-3.8	-0.3
COCCNC(=O)C1CCCN(C(=O)c2cncc(Br)c2)CC1 (configuration not stated)	0.1	4.7	0.0	-7.8	-4.9	0.0
CCCCCNC(=O)C(CCc1ccccc1)n1c(=O)c(-c2cc3ccccc3[nH]2)nc2ccccc21 (configuration not stated)	2.4	1.9	0.7	-8.0	-0.8	-0.6
COc1ccc(C(=O)NC(=S)NNC(=O)c2ccccc2C)cc1	59.3*	-51.3	122.6*	11.6	-27.4	27.6*
CN1CCC(=NNC(=O)CN(c2ccccc2)S(=O)(=O)c2ccccc2)CC1	-3.9	-1.3	13.9	-7.0	-0.9	18.3
O=[N+]([O-])c1ccc(Nc2ccccc2)c2nonc12	6.6	-11.2	20.6	-7.8	-8.4	-0.7
CC(=O)Nc1ccc(Sc2ncccc2C(=O)Nc2ccc(OC(F)(F)F)cc2)cn1	75.9*	-40.5	141.9*	73.4*	-17.5	56.9*
CCc1ccc(C2=NN(C(=O)CCC(=O)O)C(c3cccs3)C2)cc1 (configuration not stated)	-0.5	-6.2	-0.3	6.3	3.1	6.7
O=C(c1cc(-c2ccccc2)on1)N(Cc1cccnc1)C(c1ccccn1)c1nc2ccccc2[nH]1 (configuration not stated)	2.1	2.5	5.5	2.1	-5.2	-0.8
Cc1ccc(Nc2ccc(NCc3ccccc3)nn2)cc1C	-1.9	-12.8	11.9	3.0	-9.9	-3.7
O=c1[nH]c(C2CCN(S(=O)(=O)c3ccc4c(c3)OCCO4)CC2)nc2c1nnn2Cc1ccc(F)cc1	-1.2	-18.5	-0.1	47.9*	-0.6	14.1
COc1cccc(CN(C)C(=O)/C=C/c2ccc(S(=O)(=O)N3CCCCCC3)cc2)c1	-0.4	-12.3	8.2	4.7	-8.0	9.5
CCCCn1c(N)c(N(CCC(C)C)C(=O)c2cc(Cl)nc3ccccc23)c(=O)[nH]c1=O	3.2	8.9	-0.2	-3.1	25.5*	-12.5
CCOC(=O)c1ccc(C(=O)OCC)nc1	-0.8	0.6	0.9	-2.2	20.7*	-9.4
CNC(=O)N1c2ccccc2CCc2ccccc21	-1.0	-2.8	0.0	-1.8	2.8	0.3
CC(=O)CSc1ncnc2sc3c(c12)CCC(C)C3 (configuration not stated)	-7.9	22.7*	-1.0	-13.9	11.4	-8.2
COc1cccc(N2CC(C(=O)Nc3nnc(SCCC4OCCO4)s3)CC2=O)c1 (configuration not stated)	-4.2	-1.2	2.1	-0.7	-8.6	31.1*
Cc1cc2c(cc1C)N(C(=O)CSc1nncn1C)C(C)(C)c1ssc(=S)c1-2	-7.1	-10.8	-2.7	10.7	-23.0	34.0*
O=C1/C(=C/c2cccc(Br)c2)SC(=S)N1CCC(=O)N(CCO)c1ccccc1	1.5	3.9	1.3	-8.2	9.3	3.9
COc1cccc(/C=C2\C(=O)C(=O)c3ccccc32)c1	-1.7	-1.8	1.3	31.0*	1.3	-5.4
COc1ccccc1C(=O)NCCC(=O)Nc1ccc(S(=O)(=O)N2CC(C)CC(C)C2)cc1 (configuration not stated)	-3.4	3.4	14.3	-22.8	-5.6	5.0
Cc1cc(Br)c(NC(=O)COC(=O)C2CCCCC2)c(Br)c1	-6.2	9.2	-1.1	-3.1	-1.1	-1.4
COc1ccccc1C(CNC(=O)c1cccc(S(=O)(=O)Nc2ccc(F)cc2)c1)N1CCCC1 (configuration not stated)	-11.8	-15.5	3.2	35.8*	-46.3	46.9*
N#Cc1nc(-c2ccccc2Cl)oc1N1CCN(C(=O)c2ccco2)CC1	-0.4	6.7	0.4	-6.9	23.0*	-18.5
COc1ccc(/C=N\NC(=O)c2ccc([N+](=O)[O-])cc2)cc1COc1c(F)c(F)cc(F)c1F	-4.0	-0.9	0.1	-0.3	-8.5	27.1*
